Measured values of several laboratories.
Read-out: cell growth or viability

SMILES	cell line	test	setting	endpoint	result
COc1cc(OC)c2nccc(N3CCc4c(cc(Cn5ccnc5)cc4-c4cn(C)nc4C(F)(F)F)C3=O)c2c1	K562	ATP luminescence	5 days	GI50	7300 nM
CC(C)(C=O)Cc1cc(C(C)(C)C)c(O)c(C(C)(C)C)c1	CAL-27		72 h	IC50	> 20000 nM
CCCc1n(Cc2ccc3ccccc3n2)cc[n+]1Cc1ccc2ccccc2c1	HOP-62	SRB		TGI	5.38 µM
CC(C)C[C@H](NC(=O)[C@H](Cc1ccccc1)NC(=O)c1cnccn1)B(O)O	OVK18	ATP luminescence		IC50	8.8 nM
COc1cc(-c2ccc(-c3ccc(C(=N)N)nc3)s2)cc(OC)c1OC	HOP-92	SRB		GI50	1910 nM
CCCCc1ccc2[nH]c(NC(=O)OC)nc2c1	CAL-27		72 h	IC50	270 nM
COc1ccc(-c2ccc(-c3ccc(C(=N)N)nc3)s2)cc1	UO-31			GI50	1640 nM
c1ccc(-c2n(Cc3ccc4ccccc4c3)cc[n+]2Cc2ccc3ccccc3c2)cc1	HOP-92	SRB		TGI	2.28 µM
COc1cccc(Oc2ccccc2NC(=O)CNC(=O)c2cccc3ccccc23)c1	UO-31	SRB	48 h	GI50	1820 nM
CCc1n(Cc2ccc3ccccc3n2)cc[n+]1Cc1ccc2ccccc2c1	HOP-62	SRB		TGI	7.02 µM
Cc1cc(C)n(C(=S)[S][Au][PH](CCCCCC[PH]([Au][S]C(=S)n2nc(C)cc2C)(c2ccccc2)c2ccccc2)(c2ccccc2)c2ccccc2)n1	UO-31			GI50	482 nM
c1ccc2cc(Cn3cc[n+](Cc4ccc5ccccc5c4)c3)ccc2c1	HOP-92	SRB		TGI	1.39 µM
Nc1c2c(nc3ccccc13)CCCC2O (stereo not shown)	CAL-27		72 h	IC50	> 20000 nM
